Data taken from ChEMBL document CHEMBL1147929, “Synthesis and in vitro photodynamic activities of water-soluble fluorinated tetrapyridylporphyrins as tumor photosensitizers” (Bioorg Med Chem Lett, 2007).
The source made the active and inactive calls. The rule behind the calls is not given here.

Legend:
HeLa [1] = experiment: Phototoxicity against HeLa cells assessed as photo-induced growth inhibition after 48 hrs by MTT assay; assay type: functional, cell-based, Homo sapiens
Summary of the method: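 HeLa cells pre-incubated 1 h with a range of porphyrin concentrations. Without washing, cells were irradiated 1 h with a fluorescent lamp (530–620 nm; 0.44 mW/cm², 1.6 J/cm²). They were then incubated 48 h at 37 °C, and survival fraction was read by MTT. Non-irradiated cells served as dark controls.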

HeLa [2] = experiment: Cytotoxicity in HeLa cells assessed as PDT-induced ROS generation after 2 hrs by flow cytometry; assay type: functional, cell-based; details: Homo sapiens
Summary of the method: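 HeLa cells exposed to porphyrins at […] for 2 h, then irradiated with visible light. Intracellular ROS probed with 2,7-dichlorofluorescin (DCF). DCF fluorescence read by flow cytometry after 2 h of porphyrin treatment. Untreated cells served as baseline.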

HeLa [3] = experiment: Induction of apoptosis in HeLa cells assessed as accumulation at subG1 phase by FACS flow cytometry; assay type: functional, cell-based; details: Homo sapiens
Summary of the method: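 HeLa cells treated with 0, 4.6, 9.2, 18.4, 27.6 or 36.8 μM porphyrin, then stained with propidium iodide. The sub-G1 population was measured from DNA content histograms by FACS flow cytometry and taken as apoptotic cells. Values are means ± S.D.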

[4] = Homo sapiens, HeLa, light or radiation study, 48 h

Structure (SMILES): C[n+]1cc(F)c(-c2c3nc(c(-c4c(F)c[n+](C)cc4F)c4ccc([nH]4)c(-c4c(F)c[n+](C)cc4F)c4nc(c(-c5c(F)c[n+](C)cc5F)c5ccc2[nH]5)C=C4)C=C3)c(F)c1
- IC50 (HeLa [1]; hela): 870 nM
- Activity (HeLa [2]): Active

Structure (SMILES): C[n+]1cccc(-c2c3nc(c(-c4ccc[n+](C)c4F)c4ccc([nH]4)c(-c4ccc[n+](C)c4F)c4nc(c(-c5ccc[n+](C)c5F)c5ccc2[nH]5)C=C4)C=C3)c1F
- IC50 (HeLa [1]; hela): 1100 nM
- Activity (HeLa [3]): Dose-dependent effect
- Activity (HeLa [2]): Active

Structure (SMILES): C[n+]1ccc(-c2c3nc(c(-c4cc[n+](C)cc4)c4ccc([nH]4)c(-c4cc[n+](C)cc4)c4ccc([nH]4)c(-c4cc[n+](C)cc4)c4nc2C=C4)C=C3)cc1
- Activity (HeLa [2]): Active

Structure (SMILES): C[n+]1ccc(-c2c3nc(c(-c4cc[n+](C)cc4F)c4ccc([nH]4)c(-c4cc[n+](C)cc4F)c4nc(c(-c5cc[n+](C)cc5F)c5ccc2[nH]5)C=C4)C=C3)c(F)c1
- IC50 (HeLa [1]; [4]): 40000 nM
- Activity (HeLa [3]): Dose-dependent effect
- Activity (HeLa [2]): Active

Structure (SMILES): C[n+]1ccc(-c2c3nc(c(-c4cc[n+](C)cc4)c4ccc([nH]4)c(-c4cc[n+](C)cc4)c4nc(c(-c5cc[n+](C)cc5)c5ccc2[nH]5)C=C4)C=C3)cc1
- IC50 (HeLa [1]; [4]): 3000 nM
